# Measured values published in ChEMBL document CHEMBL1142636 (2000).
# How the values were obtained:
# [1] = test system: Hs-578T; test: Growth inhibition of human HS578T cells; format: functional
# [2] = test system: MDA-MB-231; test: Growth inhibition of human MDA-MB-231 cells; format: functional
# [3] = test system: MCF7; test: Growth inhibition of human MCF7 cells; format: functional
# [4] = test system: DU-145; test: Growth inhibition of human DU145 cells; format: functional
# [5] = test system: PC-3; test: Growth inhibition of human PC3 cells; format: functional
# [6] = test system: UO-31; test: Growth inhibition of human UO31 cells; format: functional
# In short: (§1)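 Tested at the NCI in its human disease-oriented in vitro screen of 60 tumour cell lines, following the Monks et al. methods. Activity is expressed as GI50, given as log molar values.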
# [7] = test system: TK-10; test: Growth inhibition of human TK10 cells; format: functional; in short: as §1
# [8] = test system: SN12C; test: Growth inhibition of human SN12C cells; format: functional; in short: as §1
# [9] = test system: RXF 393; test: Growth inhibition of human […] cells; format: functional
# [10] = test system: CAKI-1; test: Growth inhibition of human CAKI1 cells; format: functional
# [11] = test system: ACHN; test: Growth inhibition of human ACHN cells; format: functional
# [12] = test system: A498; test: Growth inhibition of human A498 cells; format: functional
# [13] = test system: 786-0; test: Growth inhibition of human 786-0 cells; format: functional
# [14] = test system: SK-OV-3; test: Growth inhibition of human SK-OV-3 cells; format: functional; in short: as §1
# [15] = Growth inhibition of human OVACR8 cells; format: functional
# [16] = Growth inhibition of human OVACR5 cells; format: functional
# [17] = Growth inhibition of human OVACR4 cells; format: functional
# [18] = Growth inhibition of human […] cells; format: functional
# [19] = test system: IGROV-1; test: Growth inhibition of human IGROV1 cells; format: functional
# [20] = test system: UACC-62; test: Growth inhibition of human UACC62 cells; format: functional; in short: as §1
# [21] = test system: UACC-257; test: Growth inhibition of human UACC257 cells; format: functional; in short: as §1
# [22] = test system: SK-MEL-5; test: Growth inhibition of human SK-MEL-5 cells; format: functional; in short: as §1
# [23] = test system: SK-MEL-28; test: Growth inhibition of human SK-MEL-28 cells; format: functional; in short: as §1
# [24] = test system: SK-MEL-2; test: Growth inhibition of human SK-MEL-2 cells; format: functional; in short: as §1
# [25] = test system: M19-MEL; test: Growth inhibition of human M19-MEL cells; format: functional
# [26] = test system: M14; test: Growth inhibition of human M14 cells; format: functional
# [27] = test system: Malme-3M; test: Growth inhibition of human MALME-3M cells; format: functional
# [28] = test system: LOX IMVI; test: Growth inhibition of human LOX IMVI cells; format: functional
# [29] = test system: U-251; test: Growth inhibition of human U251 cells; format: functional; in short: as §1
# [30] = test system: SNB-75; test: Growth inhibition of human SNB75 cells; format: functional; in short: as §1
# [31] = test system: SNB-19; test: Growth inhibition of human SNB19 cells; format: functional; in short: as §1
# [32] = test system: SF-539; test: Growth inhibition of human SF539 cells; format: functional; in short: as §1
# [33] = test system: SF-295; test: Growth inhibition of human SF295 cells; format: functional; in short: as §1
# [34] = test system: SF-268; test: Growth inhibition of human SF268 cells; format: functional; in short: as §1
# [35] = test system: SW-620; test: Growth inhibition of human SW620 cells; format: functional; in short: as §1
# [36] = test system: KM-20L2; test: Growth inhibition of human KM20L2 cells; format: functional
# [37] = test system: KM12; test: Growth inhibition of human KM12 cells; format: functional
# [38] = test system: HT-29; test: Growth inhibition of human HT29 cells; format: functional
# [39] = test system: HCT-15; test: Growth inhibition of human HCT15 cells; format: functional
# [40] = test system: HCT-116; test: Growth inhibition of human HCT116 cells; format: functional
# [41] = test system: HCC 2998; test: Growth inhibition of human HCC2998 cells; format: functional
# [42] = test system: DLD-1; test: Growth inhibition of human DLD1 cells; format: functional
# [43] = test system: COLO 205; test: Growth inhibition of human COLO205 cells; format: functional
# [44] = test system: DMS-273; test: Growth inhibition of human DMS273 cells; format: functional
# [45] = Growth inhibition of human DMS144 cells; format: functional
# [46] = Growth inhibition of human LXFL529 cells; format: functional; conditions: LXFL 529
# [47] = test system: NCI-H522; test: Growth inhibition of human NCI-H522 cells; format: functional
# [48] = test system: NCI-H460; test: Growth inhibition of human NCI-H460 cells; format: functional
# [49] = test system: NCI-H322M; test: Growth inhibition of human NCI-H322M cells; format: functional
# [50] = test system: NCI-H23; test: Growth inhibition of human NCI-H23 cells; format: functional
# [51] = test system: NCI-H226; test: Growth inhibition of human NCI-H226 cells; format: functional
# [52] = test system: HOP-92; test: Growth inhibition of human HOP92 cells; format: functional
# [53] = test system: HOP-62; test: Growth inhibition of human HOP62 cells; format: functional
# [54] = test system: HOP-18; test: Growth inhibition of human HOP18 cells; format: functional
# [55] = test system: EKVX; test: Growth inhibition of human EKVX cells; format: functional
# [56] = test system: A549; test: Growth inhibition of human A549 cells; format: functional
# [57] = test system: SR; test: Growth inhibition of human SR cells; format: functional; in short: as §1
# [58] = Growth inhibition of human RPMI8266 cells; format: functional
# [59] = test system: MOLT-4; test: Growth inhibition of human MOLT4 cells; format: functional
# [60] = test system: K562; test: Growth inhibition of human K562 cells; format: functional
# [61] = Growth inhibition of human HL60(TB) cells; format: functional, HL-60(TB); conditions: HL-60
# [62] = test system: CCRF-CEM; test: Growth inhibition of human CCRF-CEM cells; format: functional
# [63] = test system: MDA-MB-435; test: Growth inhibition of human MDA-MB-435 cells; format: functional
# [64] = test system: MDA-N; test: Growth inhibition of human MDA-N cells; format: functional
# [65] = test system: BT-549; test: Growth inhibition of human BT549 cells; format: functional
# [66] = test system: T47D; test: Growth inhibition of human T47D cells; format: functional; in short: as §1
# [67] = Growth inhibition of human MCF7/ADR-RES cells; format: functional; conditions: NCI/ADR-RES
smiles,measurement,setting,value
COc1cc(C(=O)O)cc2c1[nH]c1ccccc12 [MUKOEIC ACID],GI50,[1],25.1 µM
same,GI50,[2],25.1 µM
same,GI50,[3],25.1 µM
same,GI50,[4],25.1 µM
same,GI50,[5],25.1 µM
same,GI50,[6],25.1 µM
same,GI50,[7],25.1 µM
same,GI50,[8],25.1 µM
same,GI50,[9],25.1 µM
same,GI50,[10],25.1 µM
same,GI50,[11],25.1 µM
same,GI50,[12],25.1 µM
same,GI50,[13],25.1 µM
same,GI50,[14],25.1 µM
same,GI50,[15],25.1 µM
same,GI50,[16],25.1 µM
same,GI50,[17],25.1 µM
same,GI50,[18],25.1 µM
same,GI50,[19],25.1 µM
same,GI50,[20],25.1 µM
same,GI50,[21],25.1 µM
same,GI50,[22],25.1 µM
same,GI50,[23],25.1 µM
same,GI50,[24],25.1 µM
same,GI50,[25],25.1 µM
same,GI50,[26],25.1 µM
same,GI50,[27],25.1 µM
same,GI50,[28],25.1 µM
same,GI50,[29],25.1 µM
same,GI50,[30],25.1 µM
same,GI50,[31],25.1 µM
same,GI50,[32],25.1 µM
same,GI50,[33],25.1 µM
same,GI50,[34],25.1 µM
same,GI50,[35],25.1 µM
same,GI50,[36],25.1 µM
same,GI50,[37],25.1 µM
same,GI50,[38],25.1 µM
same,GI50,[39],25.1 µM
same,GI50,[40],25.1 µM
same,GI50,[41],25.1 µM
same,GI50,[42],25.1 µM
same,GI50,[43],25.1 µM
same,GI50,[44],25.1 µM
same,GI50,[45],25.1 µM
same,GI50,[46],25.1 µM
same,GI50,[47],25.1 µM
same,GI50,[48],25.1 µM
same,GI50,[49],25.1 µM
same,GI50,[50],25.1 µM
same,GI50,[51],25.1 µM
same,GI50,[52],25.1 µM
same,GI50,[53],25.1 µM
same,GI50,[54],25.1 µM
same,GI50,[55],25.1 µM
same,GI50,[56],25.1 µM
same,GI50,[57],25.1 µM
same,GI50,[58],25.1 µM
same,GI50,[59],25.1 µM
same,GI50,[60],25.1 µM
same,GI50,[61],25.1 µM
same,GI50,[62],25.1 µM
same,GI50,[63],25.1 µM
same,GI50,[64],25.1 µM
same,GI50,[65],25.1 µM
same,GI50,[66],25.1 µM
same,GI50,[67],25.1 µM
C=C(C)C(O)CCC1(C)C=Cc2c(c(C)cc3c2[nH]c2ccccc23)O1 (stereo not given),GI50,[1],3.16 µM
same,GI50,[2],3.47 µM
same,GI50,[3],12.3 µM
same,GI50,[4],12.6 µM
same,GI50,[5],6.61 µM
same,GI50,[6],12 µM
same,GI50,[7],14.1 µM
same,GI50,[8],9.55 µM
same,GI50,[9],2.75 µM
same,GI50,[11],4.47 µM
same,GI50,[12],13.5 µM
same,GI50,[13],3.89 µM
same,GI50,[14],11 µM
same,GI50,[15],10.7 µM
same,GI50,[16],2.09 µM
same,GI50,[17],16.6 µM
same,GI50,[18],10.2 µM
same,GI50,[19],8.32 µM
same,GI50,[21],8.13 µM
same,GI50,[22],10 µM
same,GI50,[24],2.09 µM
same,GI50,[26],6.61 µM
same,GI50,[27],11.2 µM
same,GI50,[28],3.09 µM
same,GI50,[29],5.37 µM
same,GI50,[30],3.31 µM
same,GI50,[31],11.5 µM
same,GI50,[32],3.63 µM
same,GI50,[33],4.37 µM
same,GI50,[34],5.62 µM
same,GI50,[35],5.13 µM
same,GI50,[37],2 µM
same,CC50,[37]; read-out: pLC50 (the source's name) (converted),9.33 µM
same,GI50,[38],1.7 µM
same,LC50,[38],6.17 µM
same,GI50,[39],1.95 µM
same,GI50,[40],9.77 µM
same,GI50,[41],2.19 µM
same,GI50,[43],2.45 µM
same,GI50,[47],3.31 µM
same,GI50,[48],2.34 µM
same,GI50,[49],7.94 µM
same,GI50,[50],10.7 µM
same,GI50,[51],6.31 µM
same,GI50,[52],10.2 µM
same,GI50,[53],2.45 µM
same,GI50,[56],5.01 µM
same,GI50,[57],4.47 µM
same,GI50,[58],2.95 µM
same,GI50,[59],3.47 µM
same,GI50,[60],2.75 µM
same,GI50,[61],4.27 µM
same,GI50,[62],4.17 µM
same,GI50,[63],8.32 µM
same,GI50,[64],3.55 µM
same,GI50,[65],12.9 µM
same,GI50,[66],7.76 µM
same,GI50,[67],8.91 µM
